Compound activity deposited in PubChem by several laboratories.
STAT3 inh: IL-6 driven STAT3 reporter inhibitors, primary screen, U3A cells, luciferase, luminescence, MLSCN library; IL-6 STAT3-luciferase reporter; host cell line lacks STAT1; inhibition, % at 5.5 µM; 0.89% of 190,000 active; AID 862, 2007;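 active = inhibition above the mean inhibition across all screened compounds plus 3 SD, cut at about 44% in these data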;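 also: 0% = DMSO only wells and 100% = 100 µM nifuroxazide control wells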
NF-kB expr up: activators of NF-kB expression in neurons, primary screen, cell-based, HTS; human neuronal cells, NF-kB reporter expression; stronger effect = higher value; fold change at 12.5 µM; 1.6% of 190,000 active; in the data active = fold change above about 3.3
STAT1 activator: STAT1 signaling activators, primary screen, cell-based, HTS, luciferase reporter | NIH 3T3 STAT1-luciferase reporter, IFN-gamma, luminescence; 100% = IFN-gamma alone, no compound | activation (% of control), % at 5.5 µM | 2.6% of 200,000 active;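 active = activation above the screen-wide mean activation plus 3 SD, cut at about 130% in these data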;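 also: raw ratio to IFN-gamma control signal so 100% means no change and 0% no light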
STAT1 inh: STAT1 signaling inhibitors, primary screen, cell-based, HTS, luciferase reporter; NIH 3T3 STAT1-luciferase reporter, IFN-gamma, luminescence; inhibition, % at 5.5 µM; 0.35% of 200,000 active;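 active = inhibition above a set limit, the mean inhibition across all tested compounds plus 3 SD, cut at about 34% in these data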;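 also: 0% = IFN-gamma with DMSO and 100% = IFN-gamma with 300 µM nifuroxazide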
APP 5'UTR act: activators of APP 5'UTR luciferase reporter, primary screen, SH-SY5Y cells | 1% of 190,000 active | SH-SY5Y APP 5'UTR luciferase reporter, luminescence; zero percent = DMSO vehicle wells | activation, % at 2 µM;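 active = activation above a set limit, based on mean plus 3 SD of controls, cut at about 140% in these data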
STAT3 activator: IL-6 driven STAT3 reporter potentiators, primary screen, U3A cells, luciferase, luminescence, MLSCN library | IL-6 STAT3-luciferase reporter; 100% = signal with IL-6 EC80 alone | activation (% of control), % at 5.6 µM | 0.91% of 190,000 active | AID 871, 2007;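 active = activation above the screen-wide mean of compound activation plus 3 SD, cut at about 130% in these data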;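 also: 0% = background luminescence of wells with medium and substrate only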
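Test system: Human STAT1-deficient U3A cells with stable STAT3-luciferase reporter | Also added: Interleukin-6, 33 ng/mL | Timing: Compound pre-incubation 1 h before IL-6, then 6 h stimulation at 37 °C | Technique: Luciferase reporter luminescence | Read-out: Percent of IL-6-only median luminescence | Benchmarks: IL-6-only wells as 100% reference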
Active calls of the source: *; . = not tested or not shown. A selection: hits, their analogues and other compounds. The true share with any hit is near 4.9%.

SMILES	STAT3 inh	NF-kB expr up	STAT1 activator	STAT1 inh	APP 5'UTR act	STAT3 activator
Cc1cccc(CN(C(=S)Nc2c(C)cccc2C)c2cccnc2)c1	6	1.1	101	-2	19	97
Cc1nn2cc(-c3ccc(N)cc3)nc2s1	-15	2.2	139*	-42	68	117
Cc1cc2[nH]c3c(c[n+](C)c4ccccc34)c2cc1C	-53	1.1	221*	-133	-83	151*
Cc1nc(N2CCN(S(=O)(=O)c3ccccc3C#N)CC2)c2c(-c3cccs3)csc2n1	-17	1.1	98	2	0	113
CCSc1ccccc1C(=O)NC1CCCCC1	3	1.1	103	-6	10	101
COc1cc(OC)c(NC(C)C(=O)N2CCCC2)cc1Cl (configuration not stated)	15	0.98	106	-10	-12	91
Cc1c(C(=O)NCc2ccc3c(c2)OCO3)oc2ccc(S(=O)(=O)N3CCC(C)CC3)cc12	12	0.84	97	3	-8	93
CC(C)(C)c1ccc(OCC(=O)N2CCCCCC2)c(Br)c1	-11	1	134*	-38	19	117
O=C(CN1CCC(NC(=O)c2ccccc2Cl)CC1)NCc1ccco1	-2	1.1	106	-8	16	105
C/C(CC(=O)Nc1cccc(C(F)(F)F)c1)=N\NC(=O)C1CCCCC1	1	0.98	106	-6	6	104
O=C1C2C3C=CC(C3)C2C(=O)N1c1ccncc1 (configuration not stated)	2	1.1	99	1	-3	102
N#C[C@H]1[C@H](c2ccccc2)[C@](C#N)(C(=O)c2ccccc2)[C@@H]2C=Cc3ccccc3N21	-31	1.3	85	17	21	133*
CCCc1noc(-c2ccc(-c3ccccc3)cc2)n1	17	5.7*	138*	-41	124	94
O=[N+]([O-])c1ccc(/C=N/N/C(=N/c2ccccn2)c2ccccn2)cc1	3	1.7	135*	-38	26	101
N#CC(C#N)=C(Nc1ccc(F)cc1)SCc1cccc(F)c1	59*	1.1	56	49*	-4	52
CCN(CC)S(=O)(=O)c1cc(C(=O)Nc2cccnc2)ccc1Cl	3	0.85	105	-5	-13	102
COC(=O)C1=C(C)N(Cc2ccco2)C(=O)N[C@H]1c1ccc(Br)cc1	1	1	100	0	-8	97
COc1ccc(C(=O)/C=C/Nc2ccc([N+](=O)[O-])cc2)cc1	9	1.2	132*	-36	29	95
[O-][N+]1=c2ccc(Nc3ccccc3)cc2=NC12CCCCC2	-4	1	134*	-37	-33	106
CCOC(=O)c1ccccc1NC(=S)N1CCN(C2CCCCC2)CC1	7	1.1	98	1	1	100
Cc1noc(N)c1C1(O)C(=O)Nc2c(Cl)cc(Cl)cc21 (configuration not stated)	0	1.2	100	-1	7	104
Cc1ccc(C(=O)CC(=O)COc2ccc(Cl)cc2C)cc1	-3	0.85	105	-6	-1	102
NC(=O)c1ccccc1NC(=O)/C=C/c1ccc(Cl)cc1	28	3	144*	-58	160*	82
Cc1csc(NC(=O)c2ccccc2C(=O)O)n1	12	1.2	97	3	13	93
O=C(CSCc1cccc(F)c1)NCc1ccccc1	6	2.2	133*	-36	2	101
SMILES	STAT3 inh	NF-kB expr up	STAT1 activator	STAT1 inh	APP 5'UTR act	STAT3 activator
Nc1ccc(S(=O)C(F)(F)F)cc1 (configuration not stated)	1	1.2	104	-4	-11	104
O=C(Oc1ccccc1)c1ccc(NC(=O)c2ccco2)cc1	15	1.4	136*	-41	2	90
Cc1cc(OCC(=O)N2CCCCCC2)ccc1[N+](=O)[O-]	-14	1.8	138*	-42	57	112
CCOC(=O)c1ccc(N2CCN(C(C)=O)CC2)c(NC(=O)c2cccnc2)c1	5	0.99	99	1	22	98
CCOc1cc(CN2CCC(CO)(Cc3cccc(C(F)(F)F)c3)CC2)ccc1OC	7	0.71	101	-2	15	104
COC(=O)C(Sc1nc(C)cc(C)c1C#N)c1ccccc1 (configuration not stated)	17	1.6	99	1	25	94
